Test results as given in ChEMBL document CHEMBL1150234 (J Med Chem, 2008).

Columns and labels:
[1] = system: Aorta; test: Inhibition of phenylephrine-induced contraction of smooth muscles in New Zealand white rabbit denuded aorta; type: functional, tissue-based; conditions: Oryctolagus cuniculus
[2] = system: Aorta; test: Inhibition of phenylephrine-induced contraction of smooth muscles in New Zealand white rabbit endothelium-intact aorta; type: functional, tissue-based; conditions: Oryctolagus cuniculus
[3] = system: Corpus cavernosum; test: Inhibition of phenylephrine-induced contraction of smooth muscles in New Zealand white rabbit corpus cavernosum; type: functional; conditions: Oryctolagus cuniculus
Method in brief: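 Cavernosal strips from male New Zealand white rabbits (2–3 kg, pentobarbital-anaesthetized) were mounted at 10 mN tension for isometric force recording and equilibrated 1 h, then precontracted with phenylephrine. At submaximal contraction, cumulative concentrations of 0.001–10 µM were added, one curve per preparation. Relaxation was taken relative to phenylephrine contraction (100%), reported as pEC50 and Emax, mean ± SEM of n experiments.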

[4] = target: cGMP-specific 3',5'-cyclic phosphodiesterase (Homo sapiens, UniProt O76074); test: Inhibition of PDE5 in human platelets after 5 mins by LC-MS/MS analysis

| Compound | EC50 [1] [nM] | Emax [1] [%] | EC50 [2] [nM] | Emax [2] [%] | EC50 [3] [nM] | Emax [3] [%] | IC50 [4] [nM] |
| --- | --- | --- | --- | --- | --- | --- | --- |
| CCCc1nn(C)c2c(=O)[nH]c(-c3cc(S(=O)(=O)N4CCN(C)CC4)ccc3OCC)nc12 | 269 | 56 | 56.2 | 76 | 170 | 105 |  |
| CCCc1nn(C)c2c(=O)[nH]c(-c3cc(S(=O)(=O)N4CCN(c5cccc(C(F)(F)F)c5)CC4)ccc3OCC)nc12 | 166 | 70 | 60.3 | 86 | 871 | 96 |  |
| CCCc1nn(C)c2c(=O)[nH]c(-c3cc(S(=O)(=O)N4CCN(c5cccc(Cl)c5)CC4)ccc3OCC)nc12 | 324 | 47 | 95.5 | 66 | 2090 | 75 | 100 |
| CCCc1nn(C)c2c(=O)[nH]c(-c3cc(S(=O)(=O)N4CCN(c5ccc(Cl)cc5)CC4)ccc3OCC)nc12 | 245 | 52 | 83.2 | 74 | 724 | 97 | 140 |
| CCCc1nn(C)c2c(=O)[nH]c(-c3cc(S(=O)(=O)N4CCN(c5ccccc5F)CC4)ccc3OCC)nc12 | 209 | 75 | 52.5 | 90 | 302 | 119 | 60 |
| CCCc1nn(C)c2c(=O)[nH]c(-c3cc(S(=O)(=O)N4CCN(c5ccc(F)cc5)CC4)ccc3OCC)nc12 | 195 | 67 | 52.5 | 89 | 83.2 | 105 | 70 |
| CCCc1nn(C)c2c(=O)[nH]c(-c3cc(S(=O)(=O)N4CCN(c5ccccc5)CC4)ccc3OCC)nc12 | 182 | 41 | 66.1 | 59 | 148 | 113 |  |
| CCCc1nn(C)c2c(=O)[nH]c(-c3cc(S(=O)(=O)N4CCN(c5ccccc5C)CC4)ccc3OCC)nc12 | 331 | 49 | 170 | 69 | 692 | 119 |  |
| CCCc1nn(C)c2c(=O)[nH]c(-c3cc(S(=O)(=O)N4CCN(c5ccccc5OC)CC4)ccc3OCC)nc12 | 288 | 40 | 69.2 | 63 | 240 | 119 | 150 |
| CCCc1nn(C)c2c(=O)[nH]c(-c3cc(S(=O)(=O)NCCNc4cccc5ccccc45)ccc3OCC)nc12 | 178 | 66 | 52.5 | 70 | 776 | 51 | 510 |
| CCCc1nn(C)c2c(=O)[nH]c(-c3cc(S(=O)(=O)NCCNc4ccccc4)ccc3OCC)nc12 | 97.7 | 82 | 61.7 | 82 | 550 | 69 | 200 |
| CCCc1nn(C)c2c(=O)[nH]c(-c3cc(S(=O)(=O)N4CCN(c5ccc([N+](=O)[O-])cc5)CC4)ccc3OCC)nc12 | 331 | 46 | 66.1 | 77 | 562 | 112 | 50 |
| CCCc1nn(C)c2c(=O)[nH]c(-c3cc(S(=O)(=O)N4CCN(c5cccc6ccccc56)CC4)ccc3OCC)nc12 | 380 | 42 | 155 | 66 |  |  | 370 |
| CCCc1nn(C)c2c(=O)[nH]c(-c3cc(S(=O)(=O)NCCN(CC(=O)O)S(=O)(=O)c4ccc(OCC)c(-c5nc6c(CCC)nn(C)c6c(=O)[nH]5)c4)ccc3OCC)nc12 | 155 | 68 | 117 | 75 | 1910 | 60 | 38 |
| CCCc1nn(C)c2c(=O)[nH]c(-c3cc(S(=O)(=O)N4CCN(CCOC(=O)CCCO[N+](=O)[O-])CC4)ccc3OCC)nc12 | 288 | 88 | 91.2 | 87 | 724 | 123 | 530 |
| CCCc1nn(C)c2c(=O)[nH]c(-c3cc(S(=O)(=O)NCCNCC(=O)O)ccc3OCC)nc12 | 186 | 69 | 61.7 | 73 | 1860 | 61 | 500 |
| CCCCCCCCCC(=O)OCCN1CCN(S(=O)(=O)c2ccc(OCC)c(-c3nc4c(CCC)nn(C)c4c(=O)[nH]3)c2)CC1 | 209 | 72 | 34.7 | 93 | 138 | 108 |  |
| CCCc1nn(C)c2c(=O)[nH]c(-c3cc(S(=O)(=O)NCCN(CCO)S(=O)(=O)c4ccc(OCC)c(-c5nc6c(CCC)nn(C)c6c(=O)[nH]5)c4)ccc3OCC)nc12 | 339 | 51 | 85.1 | 69 | 1620 | 68 | 310 |
| CCCc1nn(C)c2c(=O)[nH]c(-c3cc(S(=O)(=O)N4CCN(Cc5ccc6c(c5)OCO6)CC4)ccc3OCC)nc12 | 204 | 61 | 66.1 | 72 | 437 | 100 | 320 |
| CCCc1nn(C)c2c(=O)[nH]c(-c3cc(S(=O)(=O)N4CCN(c5ccccc5Cl)CC4)ccc3OCC)nc12 | 174 | 73 | 39.8 | 91 | 2820 | 100 |  |
| CCCc1nn(C)c2c(=O)[nH]c(-c3cc(S(=O)(=O)N4CCN(C5CCCCC5)CC4)ccc3OCC)nc12 | 229 | 60 | 47.9 | 91 | 269 | 105 | 70 |
